Screening results (PubChem)
This is a sample that favours compounds with a hit; in the whole collection about 3.7% have one here.
FGF22 binding-1 = binders of recombinant human FGF22 by thermal shift | AID 651658 | 340,000 compounds, 1.5% hits | activity (Tm shift, normalised), % at 9.99 µM | Q9HCT0 | SYPRO orange fluorescence; percent of sucrose octasulfate shift, DMSO zero;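 active = mean Tm shift, scaled 0 neutral to 100 positive control, at about 1.3% or above, every replicate too, limit read from the data; inconclusive = no clear call, values can overlap the other calls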
E-selectin induc = induces E-selectin expression in human endothelial cells; P16581; HUVEC E-selectin immunofluorescence imaging; normalized: neutral wells 0, TNF-alpha wells 100; activation, % at 7.58 µM; 260,000 compounds, 0.37% hits;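 active = mean E-selectin-positive cell signal at least 10% of the positive control, reached in at least 60% of replicates, without over 20% cell loss; inconclusive = no rule given, readout overlaps actives, possibly toxicity-flagged; inactive = the rest, including those meeting only one limit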
Target sequence (P16581 whole entry, looked up): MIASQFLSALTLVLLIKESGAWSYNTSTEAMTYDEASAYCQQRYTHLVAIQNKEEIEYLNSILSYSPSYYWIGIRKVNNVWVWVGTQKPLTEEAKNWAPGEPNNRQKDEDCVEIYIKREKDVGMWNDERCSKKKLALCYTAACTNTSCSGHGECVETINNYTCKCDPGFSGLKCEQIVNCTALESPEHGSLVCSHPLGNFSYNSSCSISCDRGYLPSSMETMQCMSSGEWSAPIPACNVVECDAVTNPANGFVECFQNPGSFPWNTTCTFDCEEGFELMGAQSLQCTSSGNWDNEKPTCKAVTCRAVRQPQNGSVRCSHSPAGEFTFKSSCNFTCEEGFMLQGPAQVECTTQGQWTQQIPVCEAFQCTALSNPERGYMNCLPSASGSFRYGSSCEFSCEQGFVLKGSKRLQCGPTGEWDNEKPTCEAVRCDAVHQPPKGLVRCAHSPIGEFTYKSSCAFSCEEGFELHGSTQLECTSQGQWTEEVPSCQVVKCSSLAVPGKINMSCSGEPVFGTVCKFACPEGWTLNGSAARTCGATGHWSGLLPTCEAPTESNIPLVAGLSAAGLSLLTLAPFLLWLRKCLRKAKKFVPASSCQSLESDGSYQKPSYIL
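Read-out: % PE-positive cells | Test system: HUVEC | Doses: One compound dose added by pin transfer | Buffer or medium: EGM-2 over gelatin coat | Signal: Immunofluorescence imaging | Benchmarks: TNF-alpha, DMSO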
F508del corr = correctors of CFTR F508del function in bronchial epithelial cells; 350,000 compounds, 0.36% hits; CFBE cells, YFP halide quenching; stimulated with forskolin plus potentiator P3; % fluorescence drop versus neutral controls; activity (quench increase), % at 7.58 µM;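 active = mean added fluorescence quench of at least 8% versus neutral control, with both replicates also reaching 8%; inconclusive = only one of the mean or replicate conditions met; inactive = mean below 8% and not both replicates reaching 8%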;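 also: cells transiently co-express mutant CFTR-F508del with the halide-sensitive YFP; corrector assay measuring rescue of mutant channel to the surface after 24 h compound exposure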
ERAP1 HTS inh = blocks human ERAP1 aminopeptidase activity; Q9NZ08; recombinant ERAP1, Leu-AMC fluorescence, 60 min; inhibition, % at 10.7 µM; 340,000 compounds, 0.15% hits;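 active = mean replicate inhibition of at least 30%, or all replicates individually reaching that 30% level; inactive = mean below 30% and not every replicate reaching it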
DENV2 CPE = protects cells from dengue virus 2 cytopathic effect. CPE inhibition, % at 9.99 µM. 350,000 compounds, 1.7% hits. AID 651640. DENV2-infected cells, cytopathic effect rescue, plate reader; in the data active = CPE inhibition above about 20%, passing the limit was not always enough; inconclusive = no clear call, values can overlap the other calls; tested in BHK-21 cells
FGF22 binding-2 = FGF22 (human) binding in thermal shift. AID 720646. shares compounds with FGF22 binding-1. thermal shift activity, °C (ΔTm) at 38 µM. 1,000 compounds, 2% hits. recombinant FGF22 thermal shift, SYPRO orange fluorescence;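 active = fitted rise in melting shift crosses a set limit at or below the top valid dose tested; inconclusive = flat fit at mid-level activity, or a poor quality fit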
FGF22 TSA DP = binders of human FGF22 by thermal shift. shares compounds with FGF22 binding-1. AID 743017. Thermal shift assay, SYPRO orange, melting temperature shift. 50 tested, under 10 active. Tm shift (activity), % at 38 µM;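 active = compounds whose fitted dose curve of melting temperature shift rises past a set threshold within the tested doses; inconclusive = flat curve at moderate activity, or poor curve fit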
TSA no protein = compound-only SYPRO artifact for FGF22 binders; shares compounds with FGF22 binding-1; compound-only SYPRO orange thermal shift counter-screen, no protein; AC50, µM (titrated, usually from 38 µM); 1,000 compounds, 2% hits; AID 743019;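 active = rising signal whose fitted curve reaches the 0.54 level within the top valid dose, showing a melting point, actives reach about 13 µM in these data; inactive = the rest, including activity in the opposite direction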; also: value is where the raw curve crosses a fixed level and not half-maximal
A number is an active result; - = inactive; ? = inconclusive; . = not tested or not shown.

SMILES	FGF22 binding-1	E-selectin induc	F508del corr	ERAP1 HTS inh	DENV2 CPE	FGF22 binding-2	TSA no protein	others
COc1cc(OC)c(C(=O)OCC(=O)NCC2CCCCC2)cc1OC	9.3	.	-	-	-	-	-
C[C@@H]1CN([C@@H](C)CO)S(=O)(=O)c2ccc(C#CC3CC3)cc2O[C@H]1CN(C)Cc1cccc(F)c1	-	.	-	-	?	.	.
CC(=O)Nc1ccc(S(=O)(=O)Nc2ccn(Cc3ccccc3Cl)n2)cc1	2.1	-	-	-	-	-	-
CC1CCN(Cc2c(C(=O)N/N=C/c3ccc(OC(C)C)cc3)nnn2-c2nonc2N)CC1	1.5	.	-	-	-	-	-
C[C@H]1CCCCO[C@H](CN(C)Cc2ccncc2)[C@@H](C)CN([C@@H](C)CO)C(=O)c2cc(NC(=O)c3ccncc3)ccc2O1	1.2	-	-	-	-	-	-
Cc1ccc(S(=O)(=O)N2C[C@]3(O)C[C@@H]4C(=O)N(c5ccccc5)C(=O)[C@@H]4C[C@]3(OC(=O)NCC3CCCCC3)C2)cc1	3.2	.	-	-	-	-	-
C[C@H](CO)N1C[C@H](C)[C@H](CN(C)C(=O)NC2CCCCC2)OCCCC[C@H](C)Oc2ccc(NS(=O)(=O)c3ccccc3)cc2C1=O	-	-	-	-	-	.	.
Nc1nonc1-n1nnc(C(=O)N/N=C/c2cccnc2)c1CSc1ccc(Cl)cc1	2.7	.	-	-	-	-	-
C[C@H]1CN([C@@H](C)CO)C(=O)c2cc(-c3ccc(C#N)cc3)cnc2O[C@H]1CN(C)Cc1ccccn1	-	-	-	-	?	.	.
COc1ccc(OC)c(Nc2ccc(Nc3cc(OC)ccc3OC)nn2)c1	1.8	.	-	-	-	-	-
CC(=O)c1cccc(NC(=O)C2CCCN2S(=O)(=O)c2cccs2)c1 (stereo unspecified)	17.4	-	-	-	-	-	-
CC(C)c1ccc(NC(=O)Nc2nnc([C@H]3C[C@H](O)[C@@H](CO)O3)s2)cc1	26.0	-	-	-	-	-	-
O=S(=O)(NC(=S)NC1CCCCC1)c1ccccc1	-	-	-	-	-	.	.
CC(C)NC(=O)Nc1ccc2c(c1)C(=O)N([C@H](C)CO)C[C@@H](C)[C@@H](CN(C)C(=O)Nc1ccccc1)OCCCC[C@@H](C)O2	2.6	-	-	-	-	-	-
O=[N+]([O-])c1cccc(S(=O)(=O)Nc2ccc(-c3ccc(N4CCOCC4)nn3)cc2)c1	2.5	-	-	-	-	-	-
C/C(=N\NC(=O)c1nnn(-c2nonc2N)c1CSc1ccc(C)cc1)c1cccnc1	1.7	-	-	-	-	-	-
O=[N+]([O-])c1cccc(S(=O)(=O)Nc2ccc(-c3ccc(N4CCCC4)nn3)cc2)c1	1.6	-	-	-	-	-	-
Cc1ccccc1-c1ccccc1[C@@H]1[C@@H](C#N)N(C(=O)c2ccccc2)[C@H]1CO	1.3	-	-	-	-	-	-
COc1ccc2c3c(n(C)c2c1)[C@H](CO)N(Cc1ccncc1)CC31CN(C(=O)Nc2cccc(F)c2)C1	.	-	-	-	-	.	.
COc1ccc(-n2c(-c3cc(-c4ccccc4)sc3N)n[nH]c2=S)cc1	-	-	-	-	-	.	.
C[C@@H]1CCCCO[C@H](CN(C)C(=O)C2CCCCC2)[C@H](C)CN([C@H](C)CO)C(=O)c2cc(NS(C)(=O)=O)ccc2O1	1.7	-	-	-	-	-	-
C[C@@H]1CN([C@H](C)CO)C(=O)c2cc(NS(C)(=O)=O)ccc2O[C@@H](C)CCCCO[C@H]1CN(C)Cc1ccncc1	1.7	-	-	-	-	-	-
COc1ccc(OC)c(Nc2c3c(nc4ccccc24)CCC3)c1	-	-	-	-	-	.	.
COc1ccccc1-c1cccc(-c2nc(C(=O)NCc3ccncc3)cc3c2[C@@H](CCO)N([S@](=O)C(C)(C)C)C3)c1	23.6	-	-	-	-	-	-
O=C(c1ccncc1)N1CC2(C1)[C@H](c1ccccc1)[C@@H](CO)N2CC1CCCC1	-	-	-	-	-	.	.
SMILES	FGF22 binding-1	E-selectin induc	F508del corr	ERAP1 HTS inh	DENV2 CPE	FGF22 binding-2	TSA no protein	others
COC(=O)c1ccn(Cc2ccccc2Cl)n1	-	-	-	-	-	.	.
O=[N+]([O-])c1cccc(S(=O)(=O)Nc2ccc(S(=O)(=O)Nc3nccs3)cc2)c1	1.6	-	-	-	-	-	-
CO[C@H]1CN(C)C(=O)c2ccc(NC(=O)C3CC3)cc2OC[C@@H](C)N(Cc2ccncc2)C[C@H]1C	-	-	-	-	-	.	.
COc1ccc(-c2nc(-c3ccc(O)cc3O)cs2)cc1OC	2.5	-	-	-	-	-	-	FGF22 TSA DP=-
Cc1ccn2c(=O)nc(SCC(=O)N3CCCc4ccccc43)nc2c1	-	.	-	-	-	.	.
Cc1noc(C)c1S(=O)(=O)Nc1cccc2c1O[C@H](CN(C)CC1CC1)[C@H](C)CN([C@H](C)CO)C2=O	-	-	-	-	-	.	.
COc1ccc(/C=C/C(=O)Nc2ccccc2C(=O)NCC(c2ccc(OC)cc2)N(C)C)cc1 (stereo unspecified)	-	.	-	-	-	.	.
O=C(CN1CCOCC1)NCC[C@@H]1CC[C@@H](NC(=O)Cc2ccccn2)[C@@H](CO)O1	-	-	-	-	-	.	.
Cc1cccc(C(C)C)c1NC(=O)COC(=O)Cc1ccsc1	-	-	.	-	-	.	.
COc1cccc(C#Cc2ccc([C@H]3[C@H]4CN(S(=O)(=O)c5ccccc5C)CC(=O)N4[C@H]3CO)cc2)c1	1.4	-	-	-	-	-	-
CC(C)(C)[S@](=O)N1Cc2cc(C(=O)N[C@@H]3CCN(Cc4ccccc4)C3)nc(-c3cccc(-c4cccnc4)c3)c2[C@@H]1CCO	2.1	-	-	-	-	-	-
O=C(NCC[C@H]1CC[C@H](NS(=O)(=O)Cc2ccccc2)[C@@H](CO)O1)C1CCC1	-	-	-	-	-	.	.
O=C(N[C@H]1CC[C@@H](CCn2cc(-c3ccccc3)nn2)O[C@@H]1CO)c1ccccc1F	-	-	-	-	-	.	.
O=C(NCc1ccccc1)C1=C[C@H](c2csc3ccccc23)C[C@H](OCCCCO)O1	-	-	-	-	-	.	.
N#C/C(=C(/O)COc1ccccc1)c1nc2ccccc2s1	-	.	-	-	-	.	.
